Assay results from ChEMBL document CHEMBL3526140, “Prediction of human intestinal absorption of the prodrug temocapril by in situ single-pass perfusion using rat intestine with modified hydrolase activity” (Drug Metab Dispos, 2011).

How the values were obtained:
[1] = Partition coefficient, log P between n-octanol and phosphate buffer at pH 7.4; type: physicochemical
Jejunum [2] = assay: Intracellular drug level in Wistar rat jejunum at 100 uM at pH 6.4 by in-situ single-pass perfusion method; type: ADME, tissue-based; details: in vivo
Summary of the method: (§1)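 Rats fasted 18–24 h, anesthetized with intraperitoneal pentobarbital. Isolated cannulated jejunal segment kept at 37°C in Krebs–Henseleit buffer with 3% BSA and 10 mM glucose. Vascular perfusion with Krebs–Henseleit (pH 7.4) at 2.5 ml/min. Lumen perfused at 0.2 ml/min with phosphate buffer (pH 5.4, 6.4 or 7.4) containing 100 µM drug plus FD-4. Luminal and vascular samples assayed by HPLC (UV 258 nm). Parameters normalized to 10 cm intestine. Mean ± S.D., n = 3–6.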

Jejunum [3] = assay: Drug uptake in Wistar rat jejunum blood vessel assessed as rate of drug appearance at 100 uM at pH 6.4 by in-situ single-pass perfusion method; type: ADME, tissue-based; details: in vivo, pH 6.4, 100 µM; summary of the method: as §1
Jejunum [4] = assay: Drug uptake in Wistar rat jejunum blood vessel assessed as rate of drug appearance at 100 uM by in-situ single-pass perfusion method; type: ADME, tissue-based; details: in vivo; summary of the method: as §1
Jejunum [5] = assay: Apparent absorption clearance in Wistar rat jejunum at 100 uM at pH 6.4 by in-situ single-pass perfusion method; type: ADME, tissue-based; details: in vivo; summary of the method: as §1
Jejunum [6] = assay: Drug uptake in Wistar rat jejunum lumen assessed as rate of drug appearance at 100 uM by in-situ single-pass perfusion method; type: ADME, tissue-based; details: in vivo; summary of the method: as §1

logD [1]: 2.5 | Drug uptake (Jejunum [2]): 2.99 nmol/g | Drug uptake (Jejunum [3]): 0.193 nmol/min | Drug uptake (Jejunum [4]): 1.22 nmol/min | CL(app) (Jejunum [5]): 1.87 µL/min | Drug uptake (Jejunum [6]): 2.25 nmol/min
SMILES: O=C(O)CN1C[C@@H](c2cccs2)SC[C@H](N[C@@H](CCc2ccccc2)C(=O)O)C1=O [TEMOCAPRILAT]
